“Also recorded” adds a separate entry of the source.
Key:
TRPC4:C4 [1] = settings: read-out: TRPC4:C4 IC50; cited from earlier work
TRPC5:C5 = settings: read-out: TRPC5:C5 IC50; cited from earlier work
TRPC5-SYFP2 = target: T1, TRPC5-SYFP2 (Homo sapiens, UniProt Q9UL62); experiment: Competition photoaffinity labelling; assay type: binding; settings: Pico145 10 μM pre-treatment; 300 nM Pico145-DAAlk 5
T1 sequence (Q9UL62 1-973): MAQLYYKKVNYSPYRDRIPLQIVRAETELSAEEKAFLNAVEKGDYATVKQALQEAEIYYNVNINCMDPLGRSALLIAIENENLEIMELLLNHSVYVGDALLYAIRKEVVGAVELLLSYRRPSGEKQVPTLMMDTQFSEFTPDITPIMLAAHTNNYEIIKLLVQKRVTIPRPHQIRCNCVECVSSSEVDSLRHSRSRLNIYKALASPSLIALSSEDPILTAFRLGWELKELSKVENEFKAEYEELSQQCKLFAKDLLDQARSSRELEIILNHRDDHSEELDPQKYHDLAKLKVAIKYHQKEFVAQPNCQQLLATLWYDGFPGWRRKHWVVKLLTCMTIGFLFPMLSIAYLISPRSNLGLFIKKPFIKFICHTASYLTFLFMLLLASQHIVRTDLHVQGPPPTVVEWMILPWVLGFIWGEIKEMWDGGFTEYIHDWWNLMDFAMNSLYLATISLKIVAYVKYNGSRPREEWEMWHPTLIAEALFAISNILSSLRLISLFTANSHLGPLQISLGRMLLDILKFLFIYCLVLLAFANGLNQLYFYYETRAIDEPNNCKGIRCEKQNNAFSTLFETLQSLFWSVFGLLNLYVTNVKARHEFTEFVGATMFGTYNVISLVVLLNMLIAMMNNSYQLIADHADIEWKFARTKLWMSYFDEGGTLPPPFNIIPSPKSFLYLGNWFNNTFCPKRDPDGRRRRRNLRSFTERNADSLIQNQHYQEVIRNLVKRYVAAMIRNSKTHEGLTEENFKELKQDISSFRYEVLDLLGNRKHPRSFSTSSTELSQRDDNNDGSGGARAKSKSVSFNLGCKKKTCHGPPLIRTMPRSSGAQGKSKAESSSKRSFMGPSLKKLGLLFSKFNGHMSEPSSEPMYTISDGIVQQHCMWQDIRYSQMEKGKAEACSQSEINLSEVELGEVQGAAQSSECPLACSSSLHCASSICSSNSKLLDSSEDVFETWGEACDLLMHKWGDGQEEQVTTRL
Outline: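 Tetracycline-induced (1 μg ml−1, 24 h) cells in SBS pre-treated 30 min at 37 °C with test compound or DMSO, then 30 min at 37 °C with 300 nM diazirine-alkyne probe plus competitor. Streptavidin-HRP/anti-GFP blots; biotin/GFP densitometry versus probe-only control; n = 3; one-way ANOVA, Dunnett.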

TRPC4:C4 [2] = target: T2, TRPC4:C4 (Homo sapiens, UniProt Q9UBN4); settings: read-out: TRPC4:C4 IC50; 10 nM EA was used as activator; cited from earlier work
T2 sequence (Q9UBN4 1-893 isoform Q9UBN4-2): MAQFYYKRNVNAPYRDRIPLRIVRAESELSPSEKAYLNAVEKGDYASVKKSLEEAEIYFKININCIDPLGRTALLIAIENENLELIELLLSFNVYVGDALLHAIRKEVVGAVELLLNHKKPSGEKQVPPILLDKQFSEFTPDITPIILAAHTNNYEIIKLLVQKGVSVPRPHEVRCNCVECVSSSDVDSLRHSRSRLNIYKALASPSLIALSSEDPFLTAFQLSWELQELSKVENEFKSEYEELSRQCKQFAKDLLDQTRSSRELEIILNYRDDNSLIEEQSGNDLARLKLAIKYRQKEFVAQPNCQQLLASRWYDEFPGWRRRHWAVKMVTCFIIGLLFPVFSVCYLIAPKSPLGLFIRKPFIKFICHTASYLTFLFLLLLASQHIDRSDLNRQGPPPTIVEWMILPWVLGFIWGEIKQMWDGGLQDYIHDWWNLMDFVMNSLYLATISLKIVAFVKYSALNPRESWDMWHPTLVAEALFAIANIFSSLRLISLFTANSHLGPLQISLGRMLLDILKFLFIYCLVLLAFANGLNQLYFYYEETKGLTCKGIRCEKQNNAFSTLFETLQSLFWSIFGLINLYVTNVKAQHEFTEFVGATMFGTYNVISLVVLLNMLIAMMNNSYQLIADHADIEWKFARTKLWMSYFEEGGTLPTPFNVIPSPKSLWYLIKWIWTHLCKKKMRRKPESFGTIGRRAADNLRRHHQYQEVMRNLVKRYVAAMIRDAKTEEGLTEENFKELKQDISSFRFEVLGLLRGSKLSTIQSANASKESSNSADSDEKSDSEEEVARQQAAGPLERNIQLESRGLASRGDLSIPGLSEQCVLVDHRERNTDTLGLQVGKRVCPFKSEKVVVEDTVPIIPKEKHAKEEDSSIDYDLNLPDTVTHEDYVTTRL

TRPC4-C1 = TRPC4-C1 (Homo sapiens, UniProt P48995+Q9UBN4); settings: read-out: TRPC4-C1 IC50; 10 nM EA was used as activator; cited from earlier work
[3] = cited from earlier work

Chain of TRPC4-C1 (P48995 whole entry, one chain of several): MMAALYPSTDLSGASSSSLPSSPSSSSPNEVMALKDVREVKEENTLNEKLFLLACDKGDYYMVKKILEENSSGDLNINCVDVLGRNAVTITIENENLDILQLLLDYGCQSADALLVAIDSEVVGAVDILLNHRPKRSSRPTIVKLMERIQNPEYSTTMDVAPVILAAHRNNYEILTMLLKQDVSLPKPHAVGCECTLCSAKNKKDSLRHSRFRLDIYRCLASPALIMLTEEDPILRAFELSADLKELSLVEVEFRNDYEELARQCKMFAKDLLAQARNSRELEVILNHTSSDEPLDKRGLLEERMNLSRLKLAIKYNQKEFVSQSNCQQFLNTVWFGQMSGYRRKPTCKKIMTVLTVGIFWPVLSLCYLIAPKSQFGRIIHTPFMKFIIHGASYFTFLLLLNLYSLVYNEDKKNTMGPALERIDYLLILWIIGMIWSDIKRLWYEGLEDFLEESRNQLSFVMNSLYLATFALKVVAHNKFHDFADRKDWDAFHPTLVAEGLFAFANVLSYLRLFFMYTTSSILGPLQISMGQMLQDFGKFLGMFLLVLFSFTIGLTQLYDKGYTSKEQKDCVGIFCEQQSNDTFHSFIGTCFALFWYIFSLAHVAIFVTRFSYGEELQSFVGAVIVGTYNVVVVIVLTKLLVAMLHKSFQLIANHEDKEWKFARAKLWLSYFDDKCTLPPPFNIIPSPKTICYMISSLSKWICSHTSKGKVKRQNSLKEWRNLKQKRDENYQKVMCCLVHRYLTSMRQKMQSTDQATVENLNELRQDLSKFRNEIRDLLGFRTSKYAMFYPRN

| SMILES | IC50 (TRPC4:C4 [1]) [nM] | IC50 (TRPC5:C5) [nM] | Effect on TRPC5 photoaffinity labelling with Pico145-DAAlk 5 (TRPC5-SYFP2) | IC50 (TRPC4:C4 [2]) [nM] | IC50 (TRPC4-C1) [nM] | Oral bioavailability [3] |
| --- | --- | --- | --- | --- | --- | --- |
| O=C1CN(c2cn[nH]c(=O)c2Cl)CCN1Cc1ccccc1C(F)(F)F [GFB-8438] | 290 | 180 to 280 | – | – | – | – |
| Cn1c(=O)n(CCCO)c(=O)c2c1nc(Oc1cccc(OC(F)(F)F)c1)n2Cc1ccc(Cl)cc1 [Pico145 1] | – | – | inhibition of TRPC5 labelling; also recorded: inhibits photoaffinity labelling | 0.35 | 0.03 | orally bioavailable |

— publication PMC10655067 (RSC Chemical Biology, 2020)
